According to ChEMBL document CHEMBL4406918, “Inhibitory Effects of Multivalent Polypeptides on the Proliferation and Metastasis of Breast Cancer Cells” (ACS Med Chem Lett, 2019):
The source made the active and inactive calls. The rule behind the calls is not given here.

Tests used:
4T1 [1] = experiment: Induction of apoptosis in mouse 4T1 cells assessed as necrotic cells at 0.4 mM incubated for 24 hrs by Annexin V-FITC/PI based FACS analysis (reference value: 0.47%); type: functional
[2] = Toxicity in BALB/c mouse xenografted with mouse 4T1 cells assessed as induction of morphological lesions in kidney at 10 mg/kg administered intratumorally and measured after 24 days by H and E staining based inverted optical microscopic method; type: organism-based; details: in vivo, other, 576 h
[3] = Toxicity in BALB/c mouse xenografted with mouse 4T1 cells assessed as induction of morphological lesions in spleen at 10 mg/kg administered intratumorally and measured after 24 days by H and E staining based inverted optical microscopic method; type: organism-based; details: in vivo, other, 576 h
4T1 [4] = experiment: Potency index, ratio of test compound effect to YSL effect for inhibition of cell migration in mouse 4T1 cells; type: functional
[5] = Toxicity in BALB/c mouse xenografted with mouse 4T1 cells assessed as induction of morphological lesions in liver at 10 mg/kg administered intratumorally and measured after 24 days by H and E staining based inverted optical microscopic method; type: organism-based; details: in vivo, other, 576 h
4T1 [6] = experiment: Antitumour activity against mouse 4T1 cells xenografted in BALB/c mouse assessed as inhibition in tumor growth at 10 mg/kg administered intratumorally and measured every 3 days for 24 days; type: functional, organism-based
Procedure, shortened: (§1)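 BALB/c mice bearing subcutaneous 4T1 tumours received 6 doses of 10 mg/kg, with equal YSL-monomer molar amounts across compounds and saline as control. Tumour volume growth curves and body weights were tracked. Mean ± SD, n = 5.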

4T1 [7] = experiment: Antitumour activity against mouse 4T1 cells xenografted in BALB/c mouse assessed as increase in cytotoxic tumor cell death at 10 mg/kg administered intratumorally and measured after 24 days by H and E staining based inverted optical microscopic method; type: functional, organism-based
Procedure, shortened: (§2)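 BALB/c mice bearing subcutaneous 4T1 tumours received 6 doses at 10 mg/kg body weight, matched for YSL monomer molar amount, with saline as control. Tumour sections were stained for H&E, CD31, Ki-67 and TUNEL. n = 5.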

4T1 [8] = experiment: Inhibition of cell migration in mouse 4T1 cells assessed as migration frequency at 0.2 mM incubated for 24 hrs by crystal violet staining based transwell assay relative to control; type: functional; set-up: scale not given: the % may be the effect or the level left
Procedure, shortened: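 4T1 cells, Transwell migration with 24 h exposure to 0.2 mM. Migration rate comes from counting cells on the bottom of the porous membrane. Mean ± SD, n = 3.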

[9] = Toxicity in BALB/c mouse xenografted with mouse 4T1 cells assessed as induction of morphological lesions in heart at 10 mg/kg administered intratumorally and measured after 24 days by H and E staining based inverted optical microscopic method; type: organism-based; details: in vivo, other, 576 h
4T1 [10] = experiment: Inhibition of metastasis in mouse 4T1 cells assessed as shortening in actin filaments at 0.2 mM incubated for 24 hrs by Hoechst 33342 staining based confocal laser scanning microscopic method; type: functional, cell-based
Procedure, shortened: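 After 24 h treatment, 4T1 cells were stained with Alexa Fluor 488 phalloidin for F-actin and Hoechst 33342 for nuclei, then imaged by fluorescence microscopy to assess cytoskeleton and cell morphology.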

4T1 [11] = experiment: Antiproliferative activity against mouse 4T1 cells at 0.1 mM incubated for 24 hrs by MTT assay; type: functional, cell-based
[12] = Toxicity in BALB/c mouse xenografted with mouse 4T1 cells assessed as change in body weight at 10 mg/kg administered intratumorally and measured after 24 days; type: organism-based; details: in vivo, other, 576 h; procedure, shortened: as §1
4T1 [13] = experiment: Induction of cell cycle arrest in mouse 4T1 cells assessed as accumulation at S phase at 0.4 mM incubated for 24 hrs by PI staining based flow cytometric analysis (Rvb =42.35%); type: functional
4T1 [14] = experiment: Antitumour activity against mouse 4T1 cells xenografted in BALB/c mouse assessed as […] at 10 mg/kg administered intratumorally and measured after 24 days by H and E staining based inverted optical microscopic method; type: functional, organism-based; procedure, shortened: as §2
4T1 [15] = experiment: Antitumour activity against mouse 4T1 cells xenografted in BALB/c mouse assessed as reduction in size of lung tumor metastatic nodules at 10 mg/kg administered intratumorally and measured after 24 days by H and E staining based inverted optical microscopic method; type: functional, organism-based
Procedure, shortened: (§3)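 After 6 doses of 10 mg/kg to 4T1 tumour-bearing BALB/c mice (saline control), lungs were photographed whole and examined histopathologically for the number and size of metastatic nodules.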

4T1 [16] = experiment: Antitumour activity against mouse 4T1 cells xenografted in BALB/c mouse assessed as reduction in number of lung tumor metastatic nodules at 10 mg/kg administered intratumorally and measured after 24 days by H and E staining based inverted optical microscopic method; type: functional, organism-based; procedure, shortened: as §3
Erythrocyte = experiment: Hemolytic activity in BALB/c mouse RBC at 3.2 mM incubated for 2 hrs by UV-Vis spectrophotometric analysis; type: ADME, cell-based; details: 3200 µM
Procedure, shortened: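 Hemolysis assay on red blood cells with dendrimers up to 3.2 mM. Result is expressed as hemolysis rate, with under 5% taken as acceptable.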

4T1 [17] = experiment: Antitumour activity against mouse 4T1 cells xenografted in BALB/c mouse assessed as increase in damage of tumor tissue at 10 mg/kg administered intratumorally and measured after 24 days by H and E staining based inverted optical microscopic method; type: functional, organism-based
Procedure, shortened: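 Tumours from 4T1-bearing BALB/c mice given 6 doses of 10 mg/kg (saline control) were sectioned and stained with H&E, plus CD31, Ki-67 and TUNEL.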

4T1 [18] = experiment: Induction of apoptosis in mouse 4T1 cells at 0.4 mM incubated for 24 hrs by PI staining based inverted microscopic method; type: functional, cell-based
Procedure, shortened: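 Live–dead staining of 4T1 cells after 24 h exposure to 0.4 mM, read by PI staining. A 0.8 mM level was also examined.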

[19] = Stability in fetal bovine serum assessed as parent compound remaining measured after 12 hrs by RP-HPLC analysis; type: ADME, cell-free, Bos taurus; details: cattle, read-out: Stability
Procedure, shortened: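 Peptides incubated in serum, and the fraction of intact YSL was measured over time up to 12 h, including a 4 h point.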

4T1 [20] = experiment: Antitumour activity against mouse 4T1 cells xenografted in BALB/c mouse assessed as increase in number of TUNEL positive cells at 10 mg/kg administered intratumorally and measured after 24 days by H and E staining based inverted optical microscopic method; type: functional, organism-based; procedure, shortened: as §2
[21] = target: Matrix metalloproteinase-9 (Mus musculus) (UniProt P41245); experiment: Residual MMP9 activity in mouse 4T1 cells at 0.2 mM incubated for 24 hrs by coomassie brilliant blue staining based gelatin zymography assay relative to control
4T1 [22] = experiment: Induction of apoptosis in mouse 4T1 cells assessed as early apoptotic cells at 0.4 mM incubated for 24 hrs by Annexin V-FITC/PI based FACS analysis (reference value: 0.76%); type: functional
4T1 [23] = experiment: Antitumour activity against mouse 4T1 cells xenografted in BALB/c mouse assessed as reduction in number of Ki67 positive tumor cells at 10 mg/kg administered intratumorally and measured after 24 days by H and E staining based inverted optical microscopic method; type: functional, organism-based; procedure, shortened: as §2
4T1 [24] = experiment: Inhibition of metastasis in mouse 4T1 cells assessed as formation of pseudopods at 0.2 mM incubated for 24 hrs by SEM analysis; type: functional, cell-based
Procedure, shortened: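 4T1 cells treated 24 h, then imaged by scanning electron microscopy for pseudopod formation. Dendrimers were tested at 0.2 mM and the reference at 10–5 mM.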

4T1 [25] = experiment: Antiproliferative activity against mouse 4T1 cells assessed as cell death at 0.2 mM incubated for 24 hrs by MTT assay relative to control; type: functional
Procedure, shortened: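 Mouse 4T1 breast cancer cells exposed for 24 h (doses include 0.1 and 0.2 mM), then read by MTT for viability or cell death. Mean ± SD, n = 6.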

Sequence of Matrix metalloproteinase-9 (Mus musculus) (P41245 whole entry): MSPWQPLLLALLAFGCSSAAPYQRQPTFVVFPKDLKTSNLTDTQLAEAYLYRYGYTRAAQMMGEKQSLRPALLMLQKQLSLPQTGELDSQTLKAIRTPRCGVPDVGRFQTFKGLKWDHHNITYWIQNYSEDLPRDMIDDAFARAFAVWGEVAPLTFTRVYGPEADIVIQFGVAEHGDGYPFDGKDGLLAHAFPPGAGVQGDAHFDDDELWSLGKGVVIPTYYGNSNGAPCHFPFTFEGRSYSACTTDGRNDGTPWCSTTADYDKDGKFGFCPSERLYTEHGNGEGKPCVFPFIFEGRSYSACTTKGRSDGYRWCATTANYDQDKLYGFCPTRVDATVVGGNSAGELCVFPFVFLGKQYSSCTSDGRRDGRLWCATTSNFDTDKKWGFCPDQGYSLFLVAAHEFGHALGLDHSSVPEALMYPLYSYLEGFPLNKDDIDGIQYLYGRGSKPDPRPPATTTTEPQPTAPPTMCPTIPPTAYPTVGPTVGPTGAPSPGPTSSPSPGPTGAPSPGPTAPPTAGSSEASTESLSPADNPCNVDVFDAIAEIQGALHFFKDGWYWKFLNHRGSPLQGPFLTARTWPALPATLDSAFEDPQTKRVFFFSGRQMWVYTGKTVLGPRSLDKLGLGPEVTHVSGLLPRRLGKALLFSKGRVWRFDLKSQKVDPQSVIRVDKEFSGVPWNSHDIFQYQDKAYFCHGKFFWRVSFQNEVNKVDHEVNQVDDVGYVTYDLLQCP

Question: Which Activity (4T1 [1]) does the source give for `COC(=O)[C@H](CCCCNC(=O)[C@H](CCCCNC(=O)[C@H](CCCCNC(=O)[C@H](CC(C)C)NC(=O)[C@H](CO)NC(=O)[C@@H](N)Cc1ccc(O)cc1)NC(=O)[C@H](CC(C)C)NC(=O)[C@H](CO)NC(=O)[C@@H](N)Cc1ccc(O)cc1)NC(=O)[C@H](CCCCNC(=O)[C@H](CC(C)C)NC(=O)[C@H](CO)NC(=O)[C@@H](N)Cc1ccc(O)cc1)NC(=O)[C@H](CC(C)C)NC(=O)[C@H](CO)NC(=O)[C@@H](N)Cc1ccc(O)cc1)NC(=O)[C@H](CCCCNC(=O)[C@H](CCCCNC(=O)[C@H](CC(C)C)NC(=O)[C@H](CO)NC(=O)[C@@H](N)Cc1ccc(O)cc1)NC(=O)[C@H](CC(C)C)NC(=O)[C@H](CO)NC(=O)[C@@H](N)Cc1ccc(O)cc1)NC(=O)[C@H](CCCCNC(=O)[C@H](CC(C)C)NC(=O)[C@H](CO)NC(=O)[C@@H](N)Cc1ccc(O)cc1)NC(=O)[C@H](CC(C)C)NC(=O)[C@H](CO)NC(=O)[C@@H](N)Cc1ccc(O)cc1` here?
Answer: 2.41%

Question: And the Activity [2]?
Answer: Non-Toxic

Question: And the Activity [3]?
Answer: Non-Toxic

Question: What about the Ratio (4T1 [4]) of the same compound?
Answer: 4.5

Question: What about the Activity [5] of the same compound?
Answer: Non-Toxic

Question: And the Activity (4T1 [6])?
Answer: Active

Question: What about the Activity (4T1 [7]) of the same compound?
Answer: Active

Question: And the Activity (4T1 [8])?
Answer: 10%

Question: What about the Activity [9] of the same compound?
Answer: Non-Toxic

Question: And the inhibition (4T1 [10])?
Answer: Active

Question: What about the Activity (4T1 [11]) of the same compound?
Answer: inactive

Question: What about the Activity [12] of the same compound?
Answer: Non-Toxic

Question: And the Activity (4T1 [13])?
Answer: 46.42%

Question: And the Activity (4T1 [14])?
Answer: Active

Question: And the Activity (4T1 [15])?
Answer: Active

Question: And the Activity (4T1 [16])?
Answer: Active

Question: What about the Activity (Erythrocyte) of the same compound?
Answer: Non-Toxic

Question: And the Activity (4T1 [17])?
Answer: Active

Question: What about the Activity (4T1 [18]) of the same compound?
Answer: Active

Question: What about the remaining at 12 h [19] of the same compound?
Answer: > 80%

Question: And the Activity (4T1 [20])?
Answer: Active

Question: What about the residual activity [21] of the same compound?
Answer: 34%

Question: What about the Activity (4T1 [22]) of the same compound?
Answer: 3.95%

Question: What about the Activity (4T1 [23]) of the same compound?
Answer: Active

Question: What about the inhibition (4T1 [24]) of the same compound?
Answer: inactive

Question: What about the Activity (4T1 [25]) of the same compound?
Answer: 20%
